pIC50: −log10 of the molar value. Activity calls are given as the source filed them. No cut-off for these calls is given here.
Key:
Echinochloa crus-galli = test: Phytotoxicity against Echinochloa crusgalli assessed as inhibition of radicle elongation; type: functional, organism-based
Procedure, shortened: (§1)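 Seedling radicle growth assay at 28 °C. Pure compounds tested at 1, 10 and 100 µg mL-1, with 2,4-D as positive control. Results analysed by ANOVA (p < 0.05). IC50 calculated by Probit analysis from percent radicle growth inhibition.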

[1] = test system: Amaranthus hypochondriacus; test: Phytotoxicity against Amaranthus hypochondriacus assessed as inhibition of radicle elongation; type: functional, organism-based; procedure, shortened: as §1
Calmodulin (Bos taurus) [2] = target: Calmodulin (Bos taurus) (UniProt P62157); test: Binding affinity to bovine brain calmodulin at 0.033 ug/mL after 1.5 hrs by electrophoretic mobility assay in presence of calcium chloride
Procedure, shortened: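 Bovine brain calmodulin (2 µg samples) pretreated with isolates at 0.033 µg/mL plus 1 mM CaCl2 for 1.5 h at 30 °C. Mobility then compared against untreated calmodulin on 15% polyacrylamide SDS-PAGE. A parallel condition used EGTA in place of Ca2+.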

[3] = target: Calmodulin (Spinacia oleracea) (UniProt P04353); test: Binding affinity to spinach calmodulin at 0.033 ug/mL after 1.5 hrs by electrophoretic mobility assay presence of EGTA
Procedure, shortened: (§2)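 Commercial spinach or bovine brain calmodulin, 2-µg samples, pretreated with compound for 1.5 h at 30 °C in presence of 1 mM CaCl2 or EGTA, then run on 15% polyacrylamide SDS-PAGE gels. Binding judged by shift in electrophoretic mobility relative to untreated calmodulin under the same condition (Ca2+ vs EGTA).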

Calmodulin (Bos taurus) [4] = target: Calmodulin (Bos taurus) (UniProt P62157); test: Binding affinity to bovine brain calmodulin at 0.033 ug/mL after 1.5 hrs by electrophoretic mobility assay in presence of EGTA; procedure, shortened: as §2
[5] = target: Calmodulin (Spinacia oleracea) (UniProt P04353); test: Binding affinity to spinach calmodulin at 0.033 ug/mL after 1.5 hrs by electrophoretic mobility assay in presence of calcium chloride; procedure, shortened: as §2

SMILES | pIC50 (Echinochloa crus-galli) | pIC50 [1] | Activity (Calmodulin (Bos taurus) [2]) | Activity [3] | Activity (Calmodulin (Bos taurus) [4]) | Activity [5]
COc1cc(OC)c2c(O)c3c(c(OC)c2c1)O[C@@H](C)CC3=O | 4.40 | 4.89 | Active | Active | inactive | Active
O=C(O)COc1ccc(Cl)cc1Cl [2,4-DICHLOROPHENOXYACETIC ACID] | 3.06 | 3.74 | – | – | – | –
COC(=O)c1ccc(O)cc1 [METHYLPARABEN] | 3.20 | 4.64 | Active | Active | inactive | Active
CC1=C2C(=CO[C@H](C)[C@H]2C)C(O)=C(C(=O)O)C1=O [CITRININ] | 4.20 | 4.26 | Active | Active | inactive | Active
COc1cc(OC)c2c(O)c3c(cc2c1)O[C@@H](C)[C@H](C)C3=O | 3.92 | 4.00 | Active | Active | inactive | Active
COc1cc(OC)c2c(O)c3c(c(OC)c2c1)O[C@@H](C)[C@H](C)C3=O | 4.21 | 4.19 | – | Active | Active | Active
Cc1cc(O)c2c(c1)C(=O)c1cc(O)cc(O)c1C2=O [EMODIN] | 4.70 | 3.89 | Active | Active | inactive | Active
COc1cc(OC)c2c(O)c3c(=O)c(C)c(C)oc3cc2c1 | 3.77 | 4.10 | Active | Active | inactive | Active
COc1cc(OC)c2c(O)c3c(=O)cc(C)oc3cc2c1 [RUBROFUSARIN B] | 4.06 | 4.89 | Active | Active | inactive | Active
COc1cc(OC)c2c(O)c3c(cc2c1)O[C@@H](C)CC3=O | 4.06 | 4.64 | Active | Active | inactive | Active
